From ChEMBL document CHEMBL1126317, “2-(aminoalkyl)-5-nitropyrazolo[3,4,5-kl]acridines, a new class of anticancer agents” (1992)
Activity calls are given as the source filed them. The calls are words filed in the database; no cut-off is given here.

Key:
Mus musculus [1] = assay: In vivo antitumor activity of the compound(ip, 6 mg/kg for 5 days) against CD2F1 mice implanted intraperitoneally with P388 leukemia cells.; type: functional; conditions: route intraperitoneal
Mus musculus [2] = assay: In vivo antitumor activity of the compound(ip, 6 mg/kg for 5 days) against CD2F1 mice implanted intraperitoneally with P388 leukemia cells; Day 30 survivors=1/6; type: functional; conditions: route intraperitoneal
L1210 [3] = assay: In vitro antitumor activity against L1210 leukemia cell line.; type: functional; conditions: Mus musculus, read-out: ID50 (the source's name)
Mus musculus [4] = assay: In vivo antitumor activity of the compound(ip, 50 mg/kg for 5 days) against CD2F1 mice implanted intraperitoneally with P388 leukemia cells.; type: functional; conditions: route intraperitoneal
L1210 [5] = assay: In vitro antitumor activity against L1210 leukemia cell line; IA= Inactive; type: functional, cell-based; conditions: Mus musculus
HCT-8 [6] = assay: In vitro antitumor activity against HCT-8 human colon line; IA= Inactive; type: functional, cell-based
HCT-8 [7] = assay: In vitro antitumor activity against HCT-8 colon cancer cell line.; type: functional; conditions: Homo sapiens, read-out: ID50 (the source's name)
Mus musculus [8] = assay: In vivo antitumor activity of the compound(ip, 50 mg/kg for 5 days) against CD2F1 mice implanted intraperitoneally with P388 leukemia cells; Day 30 survivors=1/6; type: functional; conditions: route intraperitoneal
[9] = Ratio of the ID50's showing antitumor activity against HCT-8 and L1210 leukemia cell lines.; type: functional
Method in brief: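 Ratio taken as ID50 in HCT-8 cells divided by ID50 in L1210 cells, both ID50s expressed as molar concentrations.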

Mus musculus [10] = assay: In vivo antitumor activity of the compound(ip, 12.5 mg/kg for 5 days) against CD2F1 mice implanted intraperitoneally with P388 leukemia cells.; type: functional; conditions: route intraperitoneal
Mus musculus [11] = assay: In vivo antitumor activity of the compound(ip, 3.12 mg/kg for 5 days) against CD2F1 mice implanted intraperitoneally with P388 leukemia cells.; type: functional; conditions: route intraperitoneal
Mus musculus [12] = assay: In vivo antitumor activity of the compound(ip, 50 mg/kg for 5 days) against CD2F1 mice implanted intraperitoneally with P388 leukemia cells; Day 30 survivors=3/6; type: functional; conditions: route intraperitoneal
Mus musculus [13] = assay: In vivo antitumor activity of the compound(ip, 25 mg/kg for 5 days) against CD2F1 mice implanted intraperitoneally with P388 leukemia cells; Day 30 survivors=2/6; type: functional; conditions: route intraperitoneal
Mus musculus [14] = assay: In vivo antitumor activity of the compound(ip, 25 mg/kg for 5 days) against CD2F1 mice implanted intraperitoneally with P388 leukemia cells.; type: functional; conditions: route intraperitoneal
Mus musculus [15] = assay: In vivo antitumor activity of the compound(ip, 3.12 mg/kg for 5 days) against CD2F1 mice implanted intraperitoneally with P388 leukemia cells; Day 30 survivors=2/6; type: functional; conditions: route intraperitoneal
Mus musculus [16] = assay: In vivo antitumor activity of the compound(ip, 3.12 mg/kg for 5 days) against CD2F1 mice implanted intraperitoneally with P388 leukemia cells; Day 30 survivors=3/6; type: functional; conditions: route intraperitoneal
Mus musculus [17] = assay: In vivo antitumor activity of the compound(ip, 6.25 mg/kg for 5 days) against CD2F1 mice implanted intraperitoneally with P388 leukemia cells.; type: functional; conditions: route intraperitoneal
Mus musculus [18] = assay: In vivo antitumor activity of the compound(ip, 100 mg/kg for 5 days) against CD2F1 mice implanted intraperitoneally with P388 leukemia cells.; type: functional; conditions: route intraperitoneal
Mus musculus [19] = assay: In vivo antitumor activity of the compound(ip, 3.13 mg/kg for 5 days) against CD2F1 mice implanted intraperitoneally with P388 leukemia cells.; type: functional; conditions: route intraperitoneal

Question: Which T/C (Mus musculus [1]) does the source give for `CCN(CC)CCN1Nc2c3c(Cl)c(O)ccc3nc3c([N+](=O)[O-])ccc1c23.CS(=O)(=O)O` here?
Answer: 196%

Question: And the Activity (Mus musculus [2])?
Answer: 1

Question: And the IC50 (L1210 [3])?
Answer: 0.00039 µM

Question: Which results are given for `CCN(CC)CCOc1ccc2c(c1)-c1nn(CCN(CC)CC)c3ccc([N+](=O)[O-])c(c13)N2.CS(=O)(=O)O`?
Answer: T/C (Mus musculus [4]): 118%; IC50 (L1210 [3]): 0.5 µM

Question: Which IC50 (L1210 [3]) does the source give for `COc1cc(OC)c2c(c1)-c1nn(CCN(C)C)c3ccc([N+](=O)[O-])c(c13)N2` here?
Answer: 0.21 µM

Question: For `COc1ccc2c(c1)-c1nn(CCCl)c3ccc([N+](=O)[O-])c(c13)N2`, which ID50 (L1210 [5]) is on record?
Answer: inactive

Question: And the ID50 (HCT-8 [6])?
Answer: inactive

Question: Which results are given for `CCNCCN1Nc2c3cc(OC)ccc3nc3c([N+](=O)[O-])ccc1c23.CS(=O)(=O)O`?
Answer: IC50 (HCT-8 [7]): 0.12 µM; Activity (Mus musculus [8]): 1; T/C (Mus musculus [4]): 240%; Ratio [9]: 0.57; IC50 (L1210 [3]): 0.21 µM

Question: With `CCN(CC)CCN1Nc2c3cc(OCc4ccccc4)ccc3nc3c([N+](=O)[O-])ccc1c23.CS(=O)(=O)O` as the compound, how does the T/C (Mus musculus [4]) read?
Answer: 200%

Question: What about the IC50 (L1210 [3]) of the same compound?
Answer: 0.027 µM

Question: Which T/C (Mus musculus [10]) does the source give for `CCCCOc1ccc2c(c1)-c1nn(CCNCCO)c3ccc([N+](=O)[O-])c(c13)N2.CS(=O)(=O)O` here?
Answer: 175%

Question: What about the IC50 (L1210 [3]) of the same compound?
Answer: 0.65 µM

Question: Which T/C (Mus musculus [10]) does the source give for `C=CCOc1ccc2nc3c([N+](=O)[O-])ccc4c3c(c2c1)NN4CCCN(C)C.CS(=O)(=O)O` here?
Answer: 221%

Question: What about the IC50 (L1210 [3]) of the same compound?
Answer: 2.2 µM

Question: Which T/C (Mus musculus [11]) does the source give for `CS(=O)(=O)O.O=[N+]([O-])c1ccc2c3c(nn2CCN2CCCC2)-c2cc(O)ccc2Nc13` here?
Answer: 250%

Question: And the IC50 (L1210 [3])?
Answer: 0.003 µM

Question: For `CCOc1ccc2c(c1)-c1nn(CCN(CC)CC)c3ccc([N+](=O)[O-])c(c13)N2.CS(=O)(=O)O`, which T/C (Mus musculus [10]) is on record?
Answer: 220%

Question: And the IC50 (L1210 [3])?
Answer: 0.79 µM

Question: Which results are given for `CCN(CC)CCN1Nc2c3c(OC)cc(OC)cc3nc3c([N+](=O)[O-])ccc1c23.CS(=O)(=O)O`?
Answer: T/C (Mus musculus [4]): 94%; IC50 (L1210 [3]): 0.49 µM

Question: With `COc1ccc2c(c1)-c1nn(CCN(C)C)c3ccc([N+](=O)[O-])c(c13)N2.CS(=O)(=O)O` as the compound, how does the IC50 (L1210 [3]) read?
Answer: 0.4 µM

Question: What about the Activity (Mus musculus [12]) of the same compound?
Answer: 3

Question: Which Activity (Mus musculus [13]) does the source give for `CCCOc1ccc2c(c1)-c1nn(CCN(CC)CC)c3ccc([N+](=O)[O-])c(c13)N2.CS(=O)(=O)O` here?
Answer: 2

Question: And the T/C (Mus musculus [14])?
Answer: 273%

Question: What about the IC50 (L1210 [3]) of the same compound?
Answer: 0.46 µM

Question: With `COc1ccc2c(c1)-c1nn(CCO)c3ccc([N+](=O)[O-])c(c13)N2` as the compound, how does the ID50 (L1210 [5]) read?
Answer: inactive

Question: With `Cc1ccc2c(c1)-c1nn(CCNCCO)c3ccc([N+](=O)[O-])c(c13)N2.Cl` as the compound, how does the T/C (Mus musculus [4]) read?
Answer: 115%

Question: For `CN(C)CCCN1Nc2c3ccc(O)cc3nc3c([N+](=O)[O-])ccc1c23.Cl`, which T/C (Mus musculus [4]) is on record?
Answer: 140%

Question: And the IC50 (L1210 [3])?
Answer: 6.7 µM

Question: Which IC50 (L1210 [3]) does the source give for `COc1ccc2c(c1)-c1nn(CCNCCO)c3ccc([N+](=O)[O-])c(c13)N2` here?
Answer: 0.45 µM

Question: What does the source list for `CN(C)CCN1Nc2c3cc(O)ccc3nc3c([N+](=O)[O-])ccc1c23.CS(=O)(=O)O`?
Answer: T/C (Mus musculus [11]): 228%; Activity (Mus musculus [15]): 2; IC50 (L1210 [3]): 0.0027 µM

Question: For `CC(=O)Oc1ccc2nc3c([N+](=O)[O-])ccc4c3c(c2c1)NN4CCN(C)C.CS(=O)(=O)O`, which T/C (Mus musculus [11]) is on record?
Answer: 265%

Question: And the Activity (Mus musculus [16])?
Answer: 3

Question: And the IC50 (L1210 [3])?
Answer: 0.0012 µM

Question: For `CCN(CC)CCN1Nc2c3cc(O)c(Cl)cc3nc3c([N+](=O)[O-])ccc1c23.CS(=O)(=O)O`, which T/C (Mus musculus [4]) is on record?
Answer: 125%

Question: And the IC50 (L1210 [3])?
Answer: 0.15 µM

Question: Which results are given for `CCN(CC)CCN1Nc2c3ccccc3nc3c([N+](=O)[O-])ccc1c23.CS(=O)(=O)O`?
Answer: IC50 (L1210 [3]): 0.19 µM; T/C (Mus musculus [17]): 165%

Question: Which T/C (Mus musculus [10]) does the source give for `CCCCOc1ccc2c(c1)-c1nn(CCN(CC)CC)c3ccc([N+](=O)[O-])c(c13)N2.CS(=O)(=O)O` here?
Answer: 209%

Question: And the IC50 (L1210 [3])?
Answer: 0.012 µM

Question: For `CCN(CC)CCN1Nc2c3cccc(OC)c3nc3c([N+](=O)[O-])ccc1c23.CS(=O)(=O)O`, which T/C (Mus musculus [18]) is on record?
Answer: 111%

Question: And the IC50 (L1210 [3])?
Answer: 0.64 µM

Question: With `CN(C)CCCN1Nc2c3cc(O)ccc3nc3c([N+](=O)[O-])ccc1c23.CS(=O)(=O)O` as the compound, how does the T/C (Mus musculus [11]) read?
Answer: 270%

Question: And the IC50 (HCT-8 [7])?
Answer: 0.012 µM

Question: What about the Activity (Mus musculus [16]) of the same compound?
Answer: 3

Question: And the Ratio [9]?
Answer: 6.7

Question: What about the IC50 (L1210 [3]) of the same compound?
Answer: 0.0018 µM

Question: For `CCOC(=O)Oc1ccc2c(c1)-c1nn(CCN(CC)CC)c3ccc([N+](=O)[O-])c(c13)N2.CS(=O)(=O)O`, which T/C (Mus musculus [19]) is on record?
Answer: 243%
